Data on 20 compounds can be found in ChEMBL document CHEMBL2203100, “Disubstituted quinazoline derivatives as a new type of highly selective ligands for telomeric G-quadruplex DNA” (Eur J Med Chem, 2012).

Calls of active or inactive are those of the source. The rule behind the calls is not given here.

The subject of experiment [1] is Nucleic Acid. Kind of experiment: Binding affinity to human fluorescent labeled oligonucleotide F21T telomeric G-quadruplex DNA assessed as change in melting temperature at 1 uM after 30 secs by FRET assay. The format is nucleic-acid assay.
The subject of experiment [2] is Nucleic Acid. As to the kind of experiment: Binding affinity to hairpin fluorescent labeled oligonucleotide F10T duplex DNA assessed as change in melting temperature at 1 uM after 30 secs by FRET assay.
Experiment [3] relates to Nucleic Acid. Kind of experiment: Binding affinity to human biotinylated duplex DNA assessed as equilibrium dissociation constant upto 10 to 20 uM by SPR assay. Type of experiment: nucleic-acid assay. The essentials:
(§1)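 Biotinylated HTG21 (d(GGG[TTAGGG]3)) or duplex DNA was folded in 50 mM Tris-HCl pH 7.2 with 100 mM KCl. About 1000 RU was captured on flow cells 1 and 2, with the third cell as blank. Six ligand concentrations from 0.15625 µM upward were injected for 150 s association and 300 s dissociation at 25 °C. KD came from global Langmuir fitting of the kinetics.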
On the technique in general: In SPR one partner is held on a chip, and binding of the other changes the refractive index at the surface.

Experiment [4] has as its system Nucleic Acid. Kind of experiment: Binding affinity to human telomeric HTG21 G-quadruplex DNA after 6 hrs in presence of K+ ions by CD spectroscopy. Type of experiment: nucleic-acid assay. The method in brief: (§2)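 HTG21 in 10 mM Tris-HCl pH 7.2 with 100 mM KCl was titrated with ligand at 0–5 mol equiv. Samples were heated to 95 °C, cooled slowly to room temperature and held at 4 °C for at least 6 h. CD was scanned at 230–450 nm in a 4 mm quartz cuvette with 1 nm bandwidth, 1 nm steps and 0.5 s per point.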

Experiment [5] has as its target Nucleic Acid. Kind of experiment: Binding affinity to human biotinylated telomeric HTG21 G-quadruplex DNA assessed as equilibrium dissociation constant by SPR assay. The format is nucleic-acid assay. The essentials:
as §1

The target of experiment [6] is Telomerase reverse transcriptase (Homo sapiens, UniProt O14746). As to the kind of experiment: Inhibition of human telomerase in cell free system after 1 min by TRAP-LIG assay. The note with it: in the assay text read “after 20 mins” for “after 1 min”. The essentials:
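TRAP-LIG used 500 ng protein extract from exponentially growing MCF-7 cells to extend 0.1 µg TS primer. The buffer was 20 mM Tris-HCl pH 8.3, 68 mM KCl, 1.5 mM MgCl2, 1 mM EGTA and 0.05% Tween 20, with 125 µM dNTPs and BSA, plus ligand at various concentrations or none. After 20 min elongation and purification, products were amplified with ACX/TS primers and Taq for 35 cycles (94 °C 30 s, 61 °C 1 min, 72 °C 1 min).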

In experiment [7] the test system is Nucleic Acid. Kind of experiment: Binding affinity to human fluorescent labeled oligonucleotide F21T telomeric G-quadruplex DNA assessed as change in melting temperature at 1 uM by FRET assay in presence of duplex DNA competitor ds26. The format is nucleic-acid assay.
Experiment [8] concerns Nucleic Acid. As to the kind of experiment: Binding affinity to human telomeric HTG21 G-quadruplex DNA after 6 hrs by CD spectroscopy. Type of experiment: nucleic-acid assay. The essentials:
as §2

The test system of experiment [9] is HL-60. As to the kind of experiment: Induction of telomere shortening in human HL60 cells at 0.625 uM after 16 days by telomeric restriction fragment length assay. The format is functional, cell-based. The essentials:
(§3)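 HL60 cells were treated with ligand (0.625 or 1.25 µM) or 0.1% DMSO for 16 days. Genomic DNA was digested with HinfI/RsaI and run on a 0.8% agarose gel, then blotted to nylon and fixed at 120 °C for 20 min. The blot was hybridized with a DIG-labeled telomeric probe, bound with anti-DIG-alkaline phosphatase and detected by chemiluminescence.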

Experiment [10] deals with HL-60. As to the kind of experiment: Cytotoxicity against human HL60 cells assessed as cell viability after 48 hrs by MTT assay. The format is functional, cell-based. The note with it: HL-60, 48 h. The method in brief:
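HL60 cells were seeded at 1.0 × 10³ per well and exposed to a range of compound concentrations for 48 h at 37 °C in 5% CO2. MTT (5 mg/mL) was added for 4 h, formazan was dissolved in DMSO and OD was read at 570 nm. Each dose was run in triplicate, and IC50 was taken from mean OD versus concentration curves.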
A general note: Tetrazolium dyes change colour on reduction, which living cells bring about.

The subject of experiment [11] is Nucleic Acid. Kind of experiment: Binding affinity to human oligonucleotide telomeric HT6 G-quadruplex DNA by NMR spectroscopy. Type of experiment: nucleic-acid assay. The essentials:
(§4)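 1H NMR titration at 400 MHz and 25 °C of 0.5 mM [d(TTAGGG)]4 in 90% H2O/10% D2O with 25 mM potassium phosphate (pH 7.0) and 150 mM KCl. Ligand:quadruplex ratios were 0, 0.25, 0.5, 1 and 2. Water was suppressed by Watergate. Shifts and broadening of DNA signals were followed. The oligonucleotide was HPLC-purified.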

Experiment [12] has as its system Nucleic Acid. Kind of experiment: Binding affinity to A3 site of human oligonucleotide telomeric HT6 G-quadruplex DNA by NMR spectroscopy. Type of experiment: nucleic-acid assay. The essentials: as §4
The test system of experiment [13] is HL-60. As to the kind of experiment: Cytotoxicity against human HL60 cells assessed as decrease in population doubling at 2.5 uM after 8 days. The format is functional, cell-based.
Experiment [14] concerns HL-60. As to the kind of experiment: Induction of senescence in human HL60 cells assessed enlarged cells measured every 4 days for 16 days by optical microscopy. The format is functional, cell-based. The essentials:
(§5)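 After 16 days of long-term HL60 culture with ligand renewed every 4 days (1.25 µM shown, versus 0.1% DMSO), cells were fixed in 2% formaldehyde/0.2% glutaraldehyde for 15 min at room temperature. They were washed with PBS and stained overnight at 37 °C with X-gal (1 mg/mL). SA-β-Gal and enlarged or flattened morphology were scored by optical microscopy.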

Experiment [15] deals with Nucleic Acid. Kind of experiment: Binding affinity to human oligonucleotide telomeric HT6 G-quadruplex DNA at 0.5:1 ligand to quadruplex ratio by NMR spectroscopy. Type of experiment: nucleic-acid assay. The method in brief: as §4
Experiment [16] has as its system HL-60. As to the kind of experiment: Growth inhibition of human HL60 cells assessed as decrease in population doubling at 0.625 uM after 16 days. Type of experiment: functional, cell-based.
For experiment [17], the system named is HL-60. As to the kind of experiment: Growth inhibition of human HL60 cells assessed as decrease in population doubling at 2.5 uM after 12 days. The format is functional, cell-based.
Experiment [18] has as its system HL-60. Kind of experiment: Induction of telomere shortening in human HL60 cells at 1.25 uM after 16 days by telomeric restriction fragment length assay. The format is functional. The method in brief:
as §3

The test system of experiment [19] is HL-60. As to the kind of experiment: Induction of senescence in human HL60 cells assessed as beta galactosidase activity at 1.25 uM measured every 4 days for 16 days. The format is functional, cell-based. The method in brief:
as §5

The subject of experiment [20] is Nucleic Acid. As to the kind of experiment: Binding affinity to G4 site of human oligonucleotide telomeric HT6 G-quadruplex DNA by NMR spectroscopy. Type of experiment: nucleic-acid assay. The method in brief:
as §4

Experiment [21] has as its system HL-60. As to the kind of experiment: Induction of senescence in human HL60 cells assessed flattened cells measured every 4 days for 16 days by optical microscopy. Type of experiment: functional, cell-based. The essentials:
as §5

Experiment [22] concerns HL-60. Kind of experiment: Growth inhibition of human HL60 cells assessed as decrease in population doubling at 1.25 uM after 12 days. The format is functional, cell-based.

Sequence of Telomerase reverse transcriptase (O14746 whole entry): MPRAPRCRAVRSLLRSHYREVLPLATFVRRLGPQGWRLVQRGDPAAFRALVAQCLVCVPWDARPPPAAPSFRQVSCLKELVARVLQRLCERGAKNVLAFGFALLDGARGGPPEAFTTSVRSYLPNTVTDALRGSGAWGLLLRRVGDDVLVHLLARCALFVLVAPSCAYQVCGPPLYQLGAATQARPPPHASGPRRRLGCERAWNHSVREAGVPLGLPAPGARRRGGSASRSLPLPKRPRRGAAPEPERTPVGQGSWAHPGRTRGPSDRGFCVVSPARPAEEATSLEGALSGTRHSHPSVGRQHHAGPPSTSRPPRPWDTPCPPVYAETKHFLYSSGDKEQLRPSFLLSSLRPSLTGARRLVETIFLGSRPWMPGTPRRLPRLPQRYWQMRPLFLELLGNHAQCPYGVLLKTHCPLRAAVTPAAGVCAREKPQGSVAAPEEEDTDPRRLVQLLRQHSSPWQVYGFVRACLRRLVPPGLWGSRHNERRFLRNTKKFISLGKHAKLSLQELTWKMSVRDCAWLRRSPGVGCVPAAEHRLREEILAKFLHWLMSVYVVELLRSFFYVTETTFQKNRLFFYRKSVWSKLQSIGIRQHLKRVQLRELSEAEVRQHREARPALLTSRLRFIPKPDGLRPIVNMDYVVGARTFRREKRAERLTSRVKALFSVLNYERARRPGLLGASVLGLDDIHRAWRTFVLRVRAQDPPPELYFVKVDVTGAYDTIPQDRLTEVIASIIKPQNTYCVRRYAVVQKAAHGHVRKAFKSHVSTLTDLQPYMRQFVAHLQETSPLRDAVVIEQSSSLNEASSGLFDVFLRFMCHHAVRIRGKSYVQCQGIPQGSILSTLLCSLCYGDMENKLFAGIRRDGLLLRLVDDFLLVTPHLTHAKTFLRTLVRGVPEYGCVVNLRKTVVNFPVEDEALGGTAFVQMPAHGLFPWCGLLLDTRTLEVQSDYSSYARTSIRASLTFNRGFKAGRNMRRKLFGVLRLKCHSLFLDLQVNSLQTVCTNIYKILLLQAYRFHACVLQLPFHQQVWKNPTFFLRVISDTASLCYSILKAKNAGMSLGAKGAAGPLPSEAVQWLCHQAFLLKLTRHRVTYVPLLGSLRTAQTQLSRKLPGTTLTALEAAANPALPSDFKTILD

As to `CCN(CC)CC(=O)Nc1cc(Cl)ccc1-c1nc(NCCCN(C)C)c2ccccc2n1`, the ΔTm stood at 4.5 °C in experiment [1] and 0.1 °C in experiment [2].

Turning to `CN(C)CCCNc1nc(-c2ccc(Cl)cc2NC(=O)CN2CCN(C)CC2)nc2ccccc12`, the result in experiment [3] was inactive. The ΔTm in experiment [1] stood at 10.1 °C; in experiment [2] it was 0.3 °C. In addition, the outcome in experiment [4] and in experiment [7] was Active. Further, the dissociation constant (Kd) in experiment [5] is 2.11 µM. The compound also returned a concentration for half-maximal inhibition (IC50) in experiment [6] of 29.3 µM.

For `CN(C)CCCNc1nc(-c2ccc(Cl)cc2N)nc2ccccc12`, the ΔTm worked out at 0.7 °C in experiment [1] and 0.3 °C in experiment [2].

`CN(C)CCCNc1nc(-c2ccc(Cl)cc2NC(=O)CCN2CCCC2)nc2ccccc12`: the ΔTm stood at 12.8 °C in [1] and 0.2 °C in experiment [2].

With `CN(C)CCCNCC(=O)Nc1cc(Cl)ccc1-c1nc(NCCCN(C)C)c2ccccc2n1`, in [3], the result was inactive. Also, the results for the ΔTm in experiment [1] and in [2] were 13 °C and 0.3 °C, respectively. Also, the Kd in experiment [5] stood at 0.337 µM. Also, in experiment [7], the result was Active.

For `CCN(CC)CCC(=O)Nc1cc(Cl)ccc1-c1nc(NCCCN(C)C)c2ccccc2n1`, the shift in melting temperature (ΔTm) in [1] is 14.4 °C; in experiment [2], 0.1 °C.

`CN(C)CCCNc1nc(-c2ccc(Cl)cc2NC(=O)CCCN2CCN(C)CC2)nc2ccccc12`: the outcome in experiment [3] was inactive. The ΔTm in experiment [1] is 14.7 °C; in experiment [2], 0.4 °C. In [5], the Kd turned out to be 0.278 µM. In [6], this compound displayed an IC50 of 7.7 µM. Further, the outcome in experiment [7] and in experiment [8] was Active.

Consider `CN(C)CCCNc1nc(-c2ccc(Cl)cc2NC(=O)CCCN2CCOCC2)nc2ccccc12`, for which the figures for the ΔTm in [1] and in [2] were 9.8 °C and 0.1 °C, respectively. The result in experiment [7] was Active.

Turning to `CN(C)CCCNc1nc(-c2ccc(Cl)cc2NC(=O)CNCCN2CCCC2)nc2ccccc12`, the ΔTm in experiment [1] worked out at 10.4 °C; in experiment [2], 0.3 °C.

Take `CN(C)CCCNc1nc(-c2ccc(Cl)cc2NC(=O)CNCCN2CCCCC2)nc2ccccc12`: the results for the ΔTm in experiment [1] and in [2] were 9.6 °C and 0.2 °C, respectively.

As for `CN(C)CCCNc1nc(-c2ccc(Cl)cc2NC(=O)CCCN2CCCCC2)nc2ccccc12`, the ΔTm in experiment [1] turned out to be 11.6 °C; in [2], 0.2 °C.

On to `CCN(CC)CCCNCC(=O)Nc1cc(Cl)ccc1-c1nc(NCCCN(C)C)c2ccccc2n1`, for which the ΔTm in [1] is 12.3 °C; in experiment [2], 0.2 °C.

`CN(C)CCCNc1nc(-c2ccc(Cl)cc2NC(=O)CCN2CCCCC2)nc2ccccc12`: the thermal shift (ΔTm) in [1] was 11.8 °C; in [2], 0.2 °C.

`CN(C)CCCNc1nc(-c2ccc(Cl)cc2NC(=O)CCN2CCN(C)CC2)nc2ccccc12`: in experiment [3], the outcome was inactive. For the same compound, the result in experiment [9], in [11], in experiment [12], in experiment [13], in [14] and in [15] was Active. The result in experiment [7], in [8], in experiment [19], in experiment [20] and in experiment [21] was Active. In addition, the ΔTm in experiment [1] was 15.5 °C; in experiment [2], 0.3 °C. Besides, the IC50 in experiment [10] is 9.6 µM; in [6] it was 7.4 µM. Moreover, the Kd in experiment [5] amounted to 0.314 µM. Also, the “growth inhibition (GI)” value in experiment [16], in [17] and in experiment [22] was “Active” in each case. Besides, the Activity in experiment [18] amounted to 1.2 kilobase.

Consider `CN(C)CCCNc1c2ccccc2nc2c1[nH]c1ccccc12`, for which the ΔTm in experiment [1] is 9.9 °C; in [2], 5.5 °C. For the same compound, the result in experiment [7] was inactive.

For the compound `CN(C)CCCNCCC(=O)Nc1cc(Cl)ccc1-c1nc(NCCCN(C)C)c2ccccc2n1`, in [8], the outcome was Active.

In the case of `CN(C)CCCNc1nc(-c2ccc(Cl)cc2NC(=O)CN2CCOCC2)nc2ccccc12`, the values for the ΔTm in experiment [1] and in experiment [2] were 3.9 °C and 0 °C, respectively. In experiment [7], the result was Active.

Regarding `CN(C)CCCNc1nc(-c2ccc(Cl)cc2NC(=O)CCN2CCOCC2)nc2ccccc12`, the results for the ΔTm in experiment [1] and in experiment [2] were 8.4 °C and 0.1 °C, respectively. Moreover, the outcome in experiment [7] was Active.

Regarding `CN(C)CCCNc1nc(-c2ccc(Cl)cc2NC(=O)CN2CCCCC2)nc2ccccc12`, the results for the ΔTm in experiment [1] and in experiment [2] were 5.4 °C and 0.2 °C, respectively.

Regarding `CN(C)CCCNc1nc(-c2ccc(Cl)cc2NC(=O)CN2CCCC2)nc2ccccc12`, the values for the ΔTm in experiment [1] and in [2] were 7.4 °C and 0.1 °C, respectively.

A word on the ΔTm: it is the shift of the melting midpoint relative to a reference. As a reminder, the Kd is the concentration at which binding is half-saturated. By IC50 is commonly meant the concentration that inhibits the measured activity by half.
